Source: ChEMBL document CHEMBL1926506, “Benzenediol-berberine hybrids: multifunctional agents for Alzheimer's disease” (Bioorg Med Chem, 2011)
The source made the active and inactive calls. The calls are words filed in the database; no cut-off is given here.

Key:
[1] = Antioxidant activity assessed as trolox equivalent of […]-induced radical scavenging activity at 0.5 to 10 uM measured every 60 sec for 4 hrs by ORAC fluorescence assay relative to trolox; type: functional
In short: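 ORAC-FL in 75 mM phosphate buffer pH 7.4. Sample and fluorescein (300 nM final) preincubated 10 min at 37 °C, then AAPH added (12 mM final). Fluorescence read every 60 s for 4 h (ex 485, em 535 nm). Trolox standard 1–10 µM final; samples 0.5–10 µM. Blank without antioxidant run each assay, curves normalized to it. Fourfold mixtures, at least four independent runs. Expressed as µM Trolox equivalent per µM compound.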

[2] = Selectivity ratio of IC50 for equine serum BuChE to IC50 for electric eel AChE
In short: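 Ellman assay in 0.1 M KH₂PO₄/K₂HPO₄ buffer, pH 8.0, with electric eel AChE or equine serum BuChE (2.0 units/ml solutions) and DTNB. Compounds dissolved in DMSO, diluted in buffer, and preincubated with enzyme for 15 min at 37 °C before substrate was added. A412 was read at 1 min intervals at 37 °C. Ratio calculated as IC50(BuChE)/IC50(AChE).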

Butyrylcholinesterase [3] = target: T1, Butyrylcholinesterase (Equus caballus, UniProt Q9N1N9); assay: Inhibition of equine serum BuChE using […] as substrate preincubated for 15 mins by Ellman's method
Acetylcholinesterase = Acetylcholinesterase (Electrophorus electricus, UniProt O42275); assay: Inhibition of electric eel AChE using […] as substrate preincubated for 15 mins by Ellman's method
[4] = Inhibition of self-mediated amyloid beta (1 to 42) aggregation at 20 uM after 48 hrs by thioflavin T fluorescence assay
In short: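 HFIP-pretreated Abeta1-42 resolubilized in 50 mM phosphate buffer pH 7.4, then incubated at 37 °C for 48 h (final peptide 50 µM) with or without compound at 20 µM. Samples diluted into 50 mM glycine-NaOH pH 8.0 containing thioflavin T. Fluorescence scanned 300 s (ex 450, em 485 nm). Plateau values averaged after subtracting thioflavin T background.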

Butyrylcholinesterase [5] = target: T1, Butyrylcholinesterase; assay: Inhibition of equine serum BuChE using butyrylthiocholine chloride as substrate preincubated for 15 mins by Ellman's method
[6] = target: Acetylcholinesterase (Electrophorus electricus) (UniProt O42275); assay: Mixed type inhibition of electric eel AChE using acetylcholine chloride as substrate by Lineweaver-Burk reciprocal plot analysis
In short: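 Enzyme in 0.1 M potassium phosphate pH 8.0 with DTNB. Compound preincubated with enzyme at 37 °C for 15 min, then acetylcholine substrate added. Absorbance read at 412 nm. Reciprocal plots of 1/V versus 1/[S]. Slopes replotted against inhibitor concentration by weighted analysis. Ki taken as the replot intercept divided by the replot slope.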

T1 sequence (Q9N1N9 whole entry): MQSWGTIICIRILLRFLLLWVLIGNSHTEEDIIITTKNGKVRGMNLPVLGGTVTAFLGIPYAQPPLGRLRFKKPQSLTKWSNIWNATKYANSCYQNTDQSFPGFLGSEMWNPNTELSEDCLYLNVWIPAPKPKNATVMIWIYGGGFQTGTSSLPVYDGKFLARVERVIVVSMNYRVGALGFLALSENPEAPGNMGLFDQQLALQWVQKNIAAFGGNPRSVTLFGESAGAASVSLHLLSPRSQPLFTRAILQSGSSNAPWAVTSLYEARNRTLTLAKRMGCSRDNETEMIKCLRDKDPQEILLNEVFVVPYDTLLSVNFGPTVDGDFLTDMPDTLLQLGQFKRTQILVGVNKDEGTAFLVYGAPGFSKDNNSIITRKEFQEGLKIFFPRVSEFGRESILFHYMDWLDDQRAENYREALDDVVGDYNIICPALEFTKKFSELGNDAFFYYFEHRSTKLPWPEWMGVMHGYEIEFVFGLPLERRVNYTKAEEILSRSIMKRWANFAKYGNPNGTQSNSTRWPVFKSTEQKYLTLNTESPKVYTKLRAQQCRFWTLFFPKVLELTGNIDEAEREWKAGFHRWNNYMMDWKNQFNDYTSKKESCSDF
Chain of Acetylcholinesterase (O42275 whole entry): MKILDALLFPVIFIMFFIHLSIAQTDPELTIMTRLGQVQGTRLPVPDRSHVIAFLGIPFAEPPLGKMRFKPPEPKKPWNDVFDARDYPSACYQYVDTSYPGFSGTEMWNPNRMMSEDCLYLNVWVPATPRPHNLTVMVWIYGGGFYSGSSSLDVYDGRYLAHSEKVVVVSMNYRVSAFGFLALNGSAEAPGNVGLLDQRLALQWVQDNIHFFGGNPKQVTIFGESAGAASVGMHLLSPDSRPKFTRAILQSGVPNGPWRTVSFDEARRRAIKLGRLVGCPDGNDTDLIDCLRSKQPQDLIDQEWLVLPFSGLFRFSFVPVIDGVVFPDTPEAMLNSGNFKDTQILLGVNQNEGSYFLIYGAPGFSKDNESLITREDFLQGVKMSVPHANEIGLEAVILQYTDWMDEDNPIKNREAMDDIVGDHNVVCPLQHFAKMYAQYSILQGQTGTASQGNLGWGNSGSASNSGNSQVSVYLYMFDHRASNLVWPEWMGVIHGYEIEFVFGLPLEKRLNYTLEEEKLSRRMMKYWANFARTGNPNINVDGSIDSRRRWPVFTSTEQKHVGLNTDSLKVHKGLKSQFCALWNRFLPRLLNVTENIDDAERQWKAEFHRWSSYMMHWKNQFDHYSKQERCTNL
Chain of Acetylcholinesterase (Electrophorus electricus) (O42275 24-633 limits assumed): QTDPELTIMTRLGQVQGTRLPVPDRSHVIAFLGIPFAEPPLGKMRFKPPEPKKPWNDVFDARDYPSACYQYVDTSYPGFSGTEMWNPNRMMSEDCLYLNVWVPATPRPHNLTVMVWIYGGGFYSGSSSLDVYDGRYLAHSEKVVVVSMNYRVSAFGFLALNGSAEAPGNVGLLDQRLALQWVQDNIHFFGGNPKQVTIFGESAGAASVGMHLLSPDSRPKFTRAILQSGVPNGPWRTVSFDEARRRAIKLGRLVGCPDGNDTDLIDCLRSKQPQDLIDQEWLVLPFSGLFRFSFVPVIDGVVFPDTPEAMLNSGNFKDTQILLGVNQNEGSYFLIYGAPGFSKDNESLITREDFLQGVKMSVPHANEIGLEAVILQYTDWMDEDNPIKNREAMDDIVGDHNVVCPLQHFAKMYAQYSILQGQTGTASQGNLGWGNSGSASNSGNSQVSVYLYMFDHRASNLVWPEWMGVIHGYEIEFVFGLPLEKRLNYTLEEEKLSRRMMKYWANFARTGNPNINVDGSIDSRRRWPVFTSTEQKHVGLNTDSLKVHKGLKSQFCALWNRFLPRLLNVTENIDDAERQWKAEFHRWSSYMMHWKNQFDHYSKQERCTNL

Compound | Ratio [1] | Ratio IC50 [2] | IC50 (Butyrylcholinesterase [3]) | IC50 (Acetylcholinesterase) | inhibition [4] | IC50 (Butyrylcholinesterase [5]) | inhibition [6]
COc1ccc2cc3[n+](cc2c1OCCCCOc1cccc(O)c1)CCc1cc2c(cc1-3)OCO2 | 5.3 | 4.39 | 1.92 µM | 0.547 µM | 72.8% | 2.4 µM | –
COc1cc(/C=C/C(=O)O)ccc1O [FERULATE] | 3.13 | – | – | > 100 µM | 6.1% | – | –
COc1cc(/C=C/C(=O)OCCCOc2c(OC)ccc3cc4[n+](cc23)CCc2cc3c(cc2-4)OCO3)ccc1O | 3.43 | 0.75 | 2.25 µM | 3.21 µM | 75.8% | 2.4 µM | –
COc1ccc2cc3[n+](cc2c1OCCC(=O)NCCc1c[nH]c2ccc(C)cc12)CCc1cc2c(cc1-3)OCO2 | 3.11 | 1.39 | 1.79 µM | 1.42 µM | 75.8% | 1.96 µM | –
COc1ccc2cc3[n+](cc2c1OCCCCOc1ccccc1O)CCc1cc2c(cc1-3)OCO2 | 3.54 | 17 | 1.74 µM | 0.123 µM | 84.5% | 2.09 µM | Active
COc1ccc2cc3[n+](cc2c1OCCCOc1ccc(O)cc1)CCc1cc2c(cc1-3)OCO2 | 9.54 | 4.48 | 1.66 µM | 0.46 µM | 92% | 2.06 µM | –
COc1ccc2cc3[n+](cc2c1OCCCOc1ccccc1O)CCc1cc2c(cc1-3)OCO2 | 3.41 | 3.55 | 1.3 µM | 0.49 µM | 83.5% | 1.74 µM | –
COc1ccc2cc3[n+](cc2c1OCCCOc1cccc(O)c1)CCc1cc2c(cc1-3)OCO2 | 5.31 | 1.8 | 0.898 µM | 0.628 µM | 85.9% | 1.13 µM | –
COc1ccc2cc3[n+](cc2c1OCCC(=O)NCCc1c[nH]c2ccccc12)CCc1cc2c(cc1-3)OCO2 | 3.78 | – | 1.46 µM | 1.11 µM | 82.8% | 1.64 µM | –
COc1ccc2cc3[n+](cc2c1OCCCCOc1ccc(O)cc1)CCc1cc2c(cc1-3)OCO2 | 6.45 | 3.42 | 0.95 µM | 0.304 µM | 86.6% | 1.04 µM | –
COc1ccc2cc3[n+](cc2c1OC)CCc1cc2c(cc1-3)OCO2 | – | – | – | – | 36.3% | – | –
COc1ccc2cc3[n+](cc2c1OCCCCOc1ccccc1)CCc1cc2c(cc1-3)OCO2 | – | – | – | – | 57.4% | – | –
COc1ccc2[nH]cc(CCNC(=O)CCOc3c(OC)ccc4cc5[n+](cc34)CCc3cc4c(cc3-5)OCO4)c2c1 | 3.61 | 1.88 | 2.49 µM | 1.44 µM | 79.5% | 2.72 µM | –
COc1ccc2[nH]cc(CCNC(C)=O)c2c1 | 2.3 | – | – | – | – | – | –
